Only some compounds are listed: those with a hit (about 4.6% of all), similar ones and a draw of the others.
Mdm2 ligase inh = inhibitors of human Mdm2 E3 ubiquitin ligase. Q00987. cell-based MDM2 ubiquitination luciferase reporter, 2 h; 0 = plate control, 100 = twice control, blank-subtracted. signal enhancement, % at 5 µM. 210,000 compounds, 0.11% hits;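 active means signal enhancement of 30% or more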;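 further: luminescence tracks abundance of the self-degrading MDM2-luciferase fusion protein; higher signal means inhibition of MDM2 E3 ligase activity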
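Buffer or medium: Cells held in DMEM | Assay system: Stable mammalian line carrying autodegrading MDM2–luciferase fusion reporter | Quantity: 2000 cells/well | Times: 4 h settle plus 2 h compound, 37 °C | Doses: One concentration, 5 µM, with 0.2% DMSO | Technique: Luminescence with SteadyLite reagent, 15 min at room temperature | Benchmarks: Plate controls and plate blanks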
NF-kB neuron act = compounds increasing NF-kB expression in human neuronal cells; NF-kB reporter expression; active compounds read high; fold change at 12.5 µM; 190,000 compounds, 1.6% hits; AID 1239; in the data active means fold change above about 3.3
Wee1 stabilizer = inhibitors of human Wee1 degradation | P30291 | HeLa Luc-Wee1K328M stability, luciferase luminescence; 100% = proteasome inhibitor MG132 effect | 220,000 compounds, 1.2% hits | reporter increase, % at 5 µM;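 active means activation above the mean of all tested compounds plus 3 SD, set per screening run, cut at about 8.8% in these data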;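 further: cells exposed to compound for 20 h before luminescence read; 0% = DMSO alone and 100% = MG132 at 30 µM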
STAT1 activator = activators of IFN-gamma induced STAT1 signaling; NIH 3T3 STAT1-luciferase reporter, luminescence; 100% = IFN-gamma alone, no compound; 200,000 compounds, 2.6% hits; activation (% of control), % at 5.5 µM;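 active means activation above the screen-wide mean activation plus 3 SD, cut at about 130% in these data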;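 further: raw ratio to IFN-gamma control signal so 100% means no change and 0% no light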
APP 5'UTR act = APP 5'UTR luciferase reporter activation; 190,000 compounds, 1% hits; AID 1276; activation, % at 2 µM; SH-SY5Y APP 5'UTR luciferase reporter, luminescence; zero percent = DMSO vehicle wells;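 active means activation above a set limit, based on mean plus 3 SD of controls, cut at about 140% in these data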
p97 inhibitor = blocks human p97 ATPase activity; recombinant p97 ATPase, Kinase-Glo ATP luminescence, 3 h; P55072; 220,000 compounds, 0.42% hits; inhibition, % at 8 µM; AID 1481; in the data active means inhibition above about 15%;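 further: 0% = DMSO vehicle and 100% = wells lacking enzyme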
Target sequence (P55072 whole entry, looked up): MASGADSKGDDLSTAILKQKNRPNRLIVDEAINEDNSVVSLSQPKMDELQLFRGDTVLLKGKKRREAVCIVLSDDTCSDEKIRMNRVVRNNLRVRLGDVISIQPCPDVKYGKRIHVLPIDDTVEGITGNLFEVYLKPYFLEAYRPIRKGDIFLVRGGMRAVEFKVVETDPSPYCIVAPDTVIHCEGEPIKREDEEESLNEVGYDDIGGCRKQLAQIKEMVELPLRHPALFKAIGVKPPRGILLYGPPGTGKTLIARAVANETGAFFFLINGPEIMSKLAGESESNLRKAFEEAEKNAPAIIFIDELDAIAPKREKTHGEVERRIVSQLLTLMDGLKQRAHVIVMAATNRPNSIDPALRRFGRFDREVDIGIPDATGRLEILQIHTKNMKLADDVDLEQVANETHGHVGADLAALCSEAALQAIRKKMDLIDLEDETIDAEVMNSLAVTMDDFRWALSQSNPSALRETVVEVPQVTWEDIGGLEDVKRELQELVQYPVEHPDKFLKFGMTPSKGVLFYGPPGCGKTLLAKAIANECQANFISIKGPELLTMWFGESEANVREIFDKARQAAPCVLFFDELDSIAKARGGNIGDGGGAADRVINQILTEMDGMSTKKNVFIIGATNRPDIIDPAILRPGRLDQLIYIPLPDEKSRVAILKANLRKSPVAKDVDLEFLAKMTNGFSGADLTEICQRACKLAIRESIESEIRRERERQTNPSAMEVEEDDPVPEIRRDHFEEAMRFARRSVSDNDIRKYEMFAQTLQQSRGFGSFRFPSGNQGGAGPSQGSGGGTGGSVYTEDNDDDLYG
STAT1 activ conf = confirmation of STAT1 signaling activators. NIH 3T3 STAT1-luciferase reporter, IFN-gamma potentiation, luminescence; 100% = IFN-gamma EC80 alone, no compound. activation (% of control), % at 5.7 µM. shares compounds with STAT1 activator. 1,200 compounds, 97% hits;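 active means activation above a set limit carried over from the earlier primary STAT1 screen, cut at about 140% in these data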;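 further: simple ratio to median IFN-gamma plus DMSO wells so 0% means no light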
NFkB act STAT1ct = activates NF-kappaB, counter-screen to STAT1 activators; shares compounds with STAT1 activator; HEK293T NF-kB luciferase reporter, TNF-alpha stimulated, luminescence; 100% = TNF-alpha with vehicle only; activation (% of control), % at 5.7 µM; 1,200 compounds, 43% hits; AID 1306;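 active means activation above the mean of solvent-only control wells plus 3 SD, set per campaign, cut at about 130% in these data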;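 further: TNF-alpha given at a submaximal dose yielding about 80% of full reporter signal; values are well signal over median control so 100% means no change and 0% no light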
STAT3 act STAT1c = counter-screen for STAT1 activators: human STAT3 activation; U3A cells STAT3-luciferase reporter, IL-6, luminescence; cells lack STAT1; 100 = IL-6 alone, no compound effect; shares compounds with STAT1 activator; activation (% of control), % at 5.7 µM; 1,200 compounds, 46% hits; AID 1316;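 active means activation above the solvent-only control well mean plus 3 SD, set per plate batch, cut at about 110% in these data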;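 further: 0% = no luminescence and 100% = median IL-6 plus DMSO wells; higher means more STAT3 reporter activation so hits are non-selective activators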
An asterisk follows results filed as active.

What do the screens show for `CC(=O)c1ccc2noc(-c3cccc(C)c3)c2c1`?
Mdm2 ligase inh: 12; NF-kB neuron act: 1.1; Wee1 stabilizer: -5; STAT1 activator: 122; APP 5'UTR act: 19; p97 inhibitor: 1

What do the screens show for `Cc1nc2cc(NC(=O)Nc3ccc(Br)cc3)ccc2o1`?
Mdm2 ligase inh: -12; NF-kB neuron act: 2.9; Wee1 stabilizer: 3; STAT1 activator: 162*; APP 5'UTR act: 154*; p97 inhibitor: 2; STAT1 activ conf: 209*; NFkB act STAT1ct: 135*; STAT3 act STAT1c: 103

What do the screens show for `CC(C)(C)C(=O)NC(=S)NNC(=O)c1ccc(Cl)cc1Cl`?
Mdm2 ligase inh: -5; NF-kB neuron act: 0.82; Wee1 stabilizer: -1; STAT1 activator: 95; APP 5'UTR act: 10; p97 inhibitor: 9

What do the screens show for `CCOC(=O)N1CCN(C(=O)c2ccc(N(Cc3ccc(C)cc3)S(C)(=O)=O)cc2)CC1`?
Mdm2 ligase inh: -11; NF-kB neuron act: 1.2; Wee1 stabilizer: 4; STAT1 activator: 97; APP 5'UTR act: -14; p97 inhibitor: -2

Results for O=C(NCCc1c[nH]c2ccccc12)C(=O)NCC1OCCN1S(=O)(=O)c1cc(F)ccc1F (centres undefined) ?
Mdm2 ligase inh: -3; Wee1 stabilizer: -2; p97 inhibitor: 0

Results for COC(=O)c1c(-c2cccnc2)csc1NC(=O)c1cc(C)on1 ?
Mdm2 ligase inh: -21; NF-kB neuron act: 3.1; Wee1 stabilizer: 8; STAT1 activator: 152*; APP 5'UTR act: 130; p97 inhibitor: -8; STAT1 activ conf: 202*; NFkB act STAT1ct: 137*; STAT3 act STAT1c: 127*

Results for CCN(CC)S(=O)(=O)c1cccc(NC(=O)COC(=O)CCC(=O)c2ccc(F)cc2)c1 ?
Mdm2 ligase inh: 1; NF-kB neuron act: 0.77; Wee1 stabilizer: 2; STAT1 activator: 99; APP 5'UTR act: 6; p97 inhibitor: -2

How did N#Cc1cccc(NCC(=O)Nc2ccc3c(c2)OCCO3)c1 do in these assays?
Mdm2 ligase inh: -24; NF-kB neuron act: 6.8*; Wee1 stabilizer: 9; STAT1 activator: 167*; APP 5'UTR act: 190*; p97 inhibitor: 5; STAT1 activ conf: 180*; NFkB act STAT1ct: 125; STAT3 act STAT1c: 115*

What do the screens show for `Cc1ccc(/C(N)=N/OC(=O)c2ccc3c(c2)OCO3)cc1`?
Mdm2 ligase inh: -37; NF-kB neuron act: 5*; Wee1 stabilizer: 4; STAT1 activator: 156*; APP 5'UTR act: 142*; p97 inhibitor: 4; STAT1 activ conf: 186*; NFkB act STAT1ct: 136*; STAT3 act STAT1c: 105

How did NNc1nc2c(F)cc(F)cc2s1 do in these assays?
Mdm2 ligase inh: -6; NF-kB neuron act: 1.3; Wee1 stabilizer: 0; STAT1 activator: 156*; APP 5'UTR act: 167*; p97 inhibitor: -6; STAT1 activ conf: 128; NFkB act STAT1ct: 121; STAT3 act STAT1c: 116*

How did COc1cccc(NC(=O)/C=C/c2ccccc2[N+](=O)[O-])c1 do in these assays?
Mdm2 ligase inh: 4; NF-kB neuron act: 3.6*; Wee1 stabilizer: 0; STAT1 activator: 154*; APP 5'UTR act: 138*; p97 inhibitor: -1; STAT1 activ conf: 177*; NFkB act STAT1ct: 137*; STAT3 act STAT1c: 117*

What do the screens show for `O=C(Nc1nc(-c2ccc3c(c2)OCCO3)cs1)C1CCCC1`?
Mdm2 ligase inh: -3; NF-kB neuron act: 6.6*; Wee1 stabilizer: 3; STAT1 activator: 156*; APP 5'UTR act: 173*; p97 inhibitor: 3; STAT1 activ conf: 188*; NFkB act STAT1ct: 134*; STAT3 act STAT1c: 121*

Results for COc1ccc(-c2cc3ncc(-c4ccccc4)c(N)n3n2)cc1 ?
Mdm2 ligase inh: -27; NF-kB neuron act: 2.7; Wee1 stabilizer: 5; STAT1 activator: 156*; APP 5'UTR act: 225*; p97 inhibitor: -4; STAT1 activ conf: 198*; NFkB act STAT1ct: 126; STAT3 act STAT1c: 101

How did COc1ccc(OCC(O)CNC(=O)c2ccc(C)cc2)cc1 (centres undefined) do in these assays?
Mdm2 ligase inh: 4; Wee1 stabilizer: -2; p97 inhibitor: 5

What do the screens show for `N#Cc1ccc(NCC(=O)Nc2ccc3c(c2)OCCO3)cc1`?
Mdm2 ligase inh: 0; NF-kB neuron act: 1.1; Wee1 stabilizer: -5; STAT1 activator: 121; APP 5'UTR act: -1; p97 inhibitor: 7

What do the screens show for `Cc1csc(NC(=O)c2ccc(C)c([N+](=O)[O-])c2)n1`?
Mdm2 ligase inh: -43; NF-kB neuron act: 5.6*; Wee1 stabilizer: 2; STAT1 activator: 184*; APP 5'UTR act: 172*; p97 inhibitor: 4; STAT1 activ conf: 236*; NFkB act STAT1ct: 112; STAT3 act STAT1c: 96

How did N#Cc1ccsc1NC(=O)COC(=O)c1ccc(NC(N)=O)cc1 do in these assays?
Mdm2 ligase inh: -11; NF-kB neuron act: 1.1; Wee1 stabilizer: 0; STAT1 activator: 166*; APP 5'UTR act: 128; p97 inhibitor: 1; STAT1 activ conf: 199*; NFkB act STAT1ct: 137*; STAT3 act STAT1c: 141*

How did O=[N+]([O-])c1ccc(-c2ncc(-c3ccc(Br)cc3)o2)cc1 do in these assays?
Mdm2 ligase inh: -5; Wee1 stabilizer: -2; p97 inhibitor: 7

Results for NS(=O)(=O)c1ccc(CCNC(=O)c2ccc3c(c2)OCCO3)cc1 ?
Mdm2 ligase inh: -13; NF-kB neuron act: 0.99; Wee1 stabilizer: 0; STAT1 activator: 101; APP 5'UTR act: 13; p97 inhibitor: 3

How did Cc1cc2nc(-c3ccc(NC(=O)C(C)C)cc3)oc2cc1C do in these assays?
Mdm2 ligase inh: -24; NF-kB neuron act: 3.4*; Wee1 stabilizer: 3; STAT1 activator: 180*; APP 5'UTR act: 140*; p97 inhibitor: -2; STAT1 activ conf: 237*; NFkB act STAT1ct: 146*; STAT3 act STAT1c: 118*

Results for CC(C)=CCN1CCN(Cc2nc(-c3ccccc3)cs2)CC1CCO (centres undefined) ?
Mdm2 ligase inh: -7; NF-kB neuron act: 1.1; Wee1 stabilizer: 1; STAT1 activator: 102; APP 5'UTR act: 0; p97 inhibitor: -5

High-throughput results deposited in PubChem BioAssay by several laboratories.
